Series [1] can be described thus: Inhibition of TPA-induced EBV-early antigen activation in human Raji cells assessed as early antigen activation after 48 hrs relative to control. In kind it is cell-based, human gammaherpesvirus 4. The procedure, abridged: (§1)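 Raji cells at 10^6 cells/mL are harvested and induced in RPMI 1640/10% FCS with 4 mM n-butyric acid and 32 pmol TPA (20 ng/mL). Compound is added in DMSO at 32, 16, 3.2 or 0.32 nmol (mol ratio to TPA). After 48 h at 37 °C, EA-positive cells are counted blind (≥500 cells) as % versus TPA-only control ± SD. IC50 is the mol ratio to TPA giving 50% inhibition.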

Series [2] deals with Raji. Description: Inhibition of TPA-induced EBV-early antigen activation in human Raji cells assessed as early antigen activation at 16 nmol after 48 hrs relative to control. The settings on record: human gammaherpesvirus 4. In kind it is cell-based. Also noted: scale not given: the % may be the effect or the level left. The essentials:
as §1

A short description of series [3]: Cytotoxicity against human Raji cells assessed as cell viability at 32 nmol after 48 hrs by trypan blue staining. In kind it is cell-based. The settings on record: read-out: Activity. The procedure, abridged: (§2)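 Raji cells grown to 106 cells/mL, pelleted and resuspended in RPMI 1640 with 10% FCS plus 4 mM n-butyric acid and 32 pmol TPA (20 ng/mL in DMSO), with test compound in DMSO (32, 16, 3.2 or 0.32 nmol; 1000–10 mol ratio/TPA). Viability counted after 48 h at 37 °C by hemocytometer with Trypan Blue; at least 60% survival required.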

Series [4] is described as follows: Cytotoxicity against human Raji cells assessed as cell viability at 16 nmol after 48 hrs by trypan blue staining. In kind it is cell-based. The settings on record: read-out: Activity. The essentials:
as §2

Series [5] has as its system Raji. Kind of series: Inhibition of TPA-induced EBV-early antigen activation in human Raji cells assessed as early antigen activation at 3.2 nmol after 48 hrs relative to control. In kind it is cell-based. Also noted: scale not given: the % may be the effect or the level left. The settings on record: human gammaherpesvirus 4. The essentials:
as §1

Series [6] in a line: Cytotoxicity against human Raji cells assessed as cell viability at 0.32 nmol after 48 hrs by trypan blue staining. In kind it is cell-based. Conditions: read-out: Activity. The essentials: as §2
For series [7], the system named is Raji. Description: Inhibition of TPA-induced EBV-early antigen activation in human Raji cells assessed as early antigen activation at 0.32 nmol after 48 hrs relative to control. In kind it is cell-based. More on the design: scale not given: the % may be the effect or the level left. Conditions: human gammaherpesvirus 4. The essentials: as §1
The nature of series [8]: Cytotoxicity against human Raji cells assessed as cell viability at 3.2 nmol after 48 hrs by trypan blue staining. In kind it is cell-based. Conditions: read-out: Activity. The essentials:
as §2

Series [9] has as its system Raji. Description: Inhibition of TPA-induced EBV-early antigen activation in human Raji cells assessed as early antigen activation at 32 nmol after 48 hrs relative to control. In kind it is cell-based. More on the design: scale not given: the % may be the effect or the level left. Conditions: human gammaherpesvirus 4. The procedure, abridged: as §1

Take `CC1(C)C=Cc2c(O)c(C(=O)c3ccccc3)c3oc(=O)cc(-c4ccccc4)c3c2O1` [CALANONE]: in [1], the IC50 is given as 347 molar ratio. In addition, the Activity in the series on Raji [2] amounted to 32.3%; with Raji [5] it was 73.1%; with Raji [7] it was 93.3%; with Raji [9], 0%. Also, the viability at 48 h, 32 nmol in [3] was 70%. In addition, the viability at 48 h, 16 nmol in series [4] was over 80%. Further, in series [6], the viability at 48 h, 0.32 nmol is over 80%. Moreover, in series [8], the viability at 48 h, 3.2 nmol was over 80%.

Take `C/C=C(\C)C(=O)c1c(OC)c2c(c3c(CCC)cc(=O)oc13)OC(C)(C)C=C2`: in series [1], the IC50 is 268 molar ratio. Also, the Activity in the series with Raji [2] came out at 19.5%; in the series with Raji [5], 62.5%; in the series with Raji [7], 90.8%; with Raji [9], 0%. The viability at 48 h, 32 nmol in series [3] is 60%. Also, the viability at 48 h, 16 nmol in series [4] was over 80%. In addition, in series [6], the viability at 48 h, 0.32 nmol was over 80%. Also, the viability at 48 h, 3.2 nmol in series [8] was over 80%.

For `CCCc1cc(=O)oc2c(C(=O)C(C)CC)c(O)c(CC=C(C)C)c(O)c12` (stereo not given), in series [1], the IC50 was determined as 170 molar ratio. Further, the Activity in the series with Raji [2] worked out at 13.7%; with Raji [5], 50.6%; in the series on Raji [7], 84.2%; with Raji [9], 0%. The viability at 48 h, 32 nmol in series [3] was 60%. Further, the viability at 48 h, 16 nmol in series [4] is over 80%. The viability at 48 h, 0.32 nmol in series [6] is over 80%. The viability at 48 h, 3.2 nmol in series [8] was over 80%.

In the case of `CC1=C(/C=C/C(C)=C/C=C/C(C)=C/C=C/C=C(C)/C=C/C=C(C)/C=C/C2=C(C)CCCC2(C)C)C(C)(C)CCC1` [BETA CAROTENE], the IC50 in series [1] was 400 molar ratio. Moreover, the Activity amounted to 100% in the series with Raji [7] and 9.1% in the series on Raji [9].

With `CCC(C)C(=O)c1c(O)c2c(c3c(-c4ccccc4)cc(=O)oc13)OC(C(C)(C)O)C2` (stereo not given) [BRASIMARIN B], in series [1], the IC50 is given as 342 molar ratio. Further, the Activity in the series on Raji [2] was determined as 32.6%; with Raji [5] it was 71.6%; with Raji [7] it was 92.5%; with Raji [9], 0%. For the same compound, the viability at 48 h, 32 nmol in [3] was 70%. Moreover, the viability at 48 h, 16 nmol in series [4] was over 80%. In addition, the viability at 48 h, 0.32 nmol in series [6] was over 80%. The viability at 48 h, 3.2 nmol in series [8] was over 80%.

`CC(C)=CCc1c2c(c3oc(=O)cc(-c4ccccc4)c3c1O)C(=O)[C@H](C)[C@@H](C)O2` [BRASIMARIN C]: in [1], the IC50 stood at 348 molar ratio. Besides, the Activity came to 33.3% in the series on Raji [2], 70.2% in the series on Raji [5], 93.8% in the series with Raji [7] and 0% in the series with Raji [9]. For the same compound, in series [3], the viability at 48 h, 32 nmol stood at 70%. Moreover, the viability at 48 h, 16 nmol in series [4] is over 80%. Further, the viability at 48 h, 0.32 nmol in series [6] was over 80%. Also, in [8], the viability at 48 h, 3.2 nmol was over 80%.

Take `CCCc1cc(=O)oc2c(C(=O)c3ccccc3)c(O)c3c(c12)OC(C)(C)C=C3` [BRASIMARIN A]: the IC50 in series [1] is 349 molar ratio. In addition, the Activity in the series on Raji [2] turned out to be 33.3%; in the series with Raji [5] it was 72.1%; in the series on Raji [7], 93.8%; in the series on Raji [9], 0%. The viability at 48 h, 32 nmol in series [3] was found to be 70%. Moreover, in [4], the viability at 48 h, 16 nmol is over 80%. Moreover, in [6], the viability at 48 h, 0.32 nmol is over 80%. Also, in [8], the viability at 48 h, 3.2 nmol is over 80%.

For `CCCc1cc(=O)oc2c3c(c4c(c12)OC(C)(C)C=C4)O[C@H](C)[C@H](C)[C@@H]3O` [CALANOLIDE C], in series [1], the IC50 was 351 molar ratio. Besides, the Activity in the series on Raji [2] was 35.1%; in the series on Raji [5], 74%; with Raji [7] it was 94.3%; in the series on Raji [9] it was 0%. Further, the viability at 48 h, 32 nmol in series [3] was found to be 70%. Moreover, the viability at 48 h, 16 nmol in series [4] is over 80%. Further, in series [6], the viability at 48 h, 0.32 nmol was over 80%. Further, the viability at 48 h, 3.2 nmol in series [8] is over 80%.

For the compound `CCCc1cc(=O)oc2c3c(c4c(c12)OC(C)(C)C=C4)O[C@H](C)[C@@H](C)[C@@H]3O` [CALANOLIDE A], the IC50 in series [1] turned out to be 290 molar ratio. In addition, the Activity in the series on Raji [2] was 27.7%; with Raji [5] it was 66.6%; in the series with Raji [7], 92.5%; in the series with Raji [9], 0%. Moreover, the viability at 48 h, 32 nmol in series [3] came to 60%. In addition, the viability at 48 h, 16 nmol in series [4] was over 80%. Moreover, the viability at 48 h, 0.32 nmol in [6] was over 80%. Also, in [8], the viability at 48 h, 3.2 nmol was over 80%.

Source of the values: ChEMBL document CHEMBL1150675, “Chemical constituents of Calophyllum brasiliense. 2. Structure of three new coumarins and cancer chemopreventive activity of 4-substituted coumarins” (J Nat Prod, 2003).
